6 compounds from ChEMBL document CHEMBL1828602, “CNS and antimalarial activity of synthetic meridianin and psammopemmin analogs” (Bioorg Med Chem, 2011) can be followed below.

pIC50, pKi: −log10 of the molar value. A value given as a limit tells only on which side of the number the result lay.

Test [1] has as its system A549. The experiment in a line: Cytotoxicity against human A549 cells after 72 hrs. In kind it is cell-based. The essentials: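 A549 cells at 12,000 per well in DMEM F12 (no HEPES or phenol red) with 2% FBS and 1% penicillin–streptomycin, preincubated 24 h at 37 °C, 5% CO2. Compounds then added, 72 h incubation. Viability by MTS-type tetrazolium reagent, 1 h at 37 °C, absorbance at 490 nm. IC50 determined.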

The target of test [2] is Sodium-dependent dopamine transporter (Homo sapiens, UniProt Q01959). In words: Displacement of [3H]WIN35428 from DAT after 1.5 hrs by scintillation counting. In general terms: Loss of bound radioactivity is the signal in a displacement assay; it reports binding, not function.
Test [3] deals with 5-hydroxytryptamine receptor 2B (Homo sapiens, UniProt P41595). The experiment in a line: Displacement of [3H]LSD from 5-HT2B receptor after 1.5 hrs by scintillation counting.
Test [4] concerns the target 5-hydroxytryptamine receptor 5A (Homo sapiens, UniProt P47898). In words: Displacement of [3H]LSD from 5-HT5A receptor after 1.5 hrs by scintillation counting.
Test [5] addresses D(1B) dopamine receptor (Homo sapiens, UniProt P21918). In words: Displacement of [3H][…] from dopamine D5 receptor after 1.5 hrs by scintillation counting.
The target of test [6] is T1, 5-hydroxytryptamine receptor 1A (Homo sapiens, UniProt P08908).
T1 sequence (P08908 whole entry): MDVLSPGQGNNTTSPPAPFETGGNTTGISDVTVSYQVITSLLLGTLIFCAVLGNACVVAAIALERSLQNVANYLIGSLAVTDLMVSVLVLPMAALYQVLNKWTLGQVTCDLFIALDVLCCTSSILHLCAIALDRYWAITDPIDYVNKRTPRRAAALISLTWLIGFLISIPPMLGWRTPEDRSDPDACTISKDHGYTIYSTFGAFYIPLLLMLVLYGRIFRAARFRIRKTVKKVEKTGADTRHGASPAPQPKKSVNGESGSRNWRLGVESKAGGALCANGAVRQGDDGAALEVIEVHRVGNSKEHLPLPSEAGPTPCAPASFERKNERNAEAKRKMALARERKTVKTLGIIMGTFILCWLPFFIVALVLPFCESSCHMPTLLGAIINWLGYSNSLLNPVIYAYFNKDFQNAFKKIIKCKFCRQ
In words: Displacement of [3H]8-OH-DPAT from 5-HT1A receptor after 1.5 hrs by scintillation counting.

The test system of test [7] is Plasmodium falciparum. In words: Antimalarial activity against transgenic Plasmodium falciparum 3D7 infected in human A positive erythrocytes after 72 hrs by luciferase reporter gene assay. The class given is functional, organism-based. As to conditions: 3D7, 72 h. The method, boiled down:
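Luciferase-expressing P. falciparum 3D7 kept in RPMI 1640 without phenol red, 10% heat-inactivated A+ human plasma, 4% washed A+ erythrocytes, 90% N2/5% O2/5% CO2, 37 °C. Ring-stage cultures (>70% rings) diluted to 0.5% parasitemia, 1.5% hematocrit. Eleven-point duplicate twofold series, final 100 to 0.098 µg/mL. Incubated 72 h, frozen at −20 °C, lysed, luminescence read (5 s integration). IC50 by nonlinear regression.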

The target in test [8] is T2, 5-hydroxytryptamine receptor 2C (Homo sapiens, UniProt P28335).
T2 sequence (P28335 whole entry): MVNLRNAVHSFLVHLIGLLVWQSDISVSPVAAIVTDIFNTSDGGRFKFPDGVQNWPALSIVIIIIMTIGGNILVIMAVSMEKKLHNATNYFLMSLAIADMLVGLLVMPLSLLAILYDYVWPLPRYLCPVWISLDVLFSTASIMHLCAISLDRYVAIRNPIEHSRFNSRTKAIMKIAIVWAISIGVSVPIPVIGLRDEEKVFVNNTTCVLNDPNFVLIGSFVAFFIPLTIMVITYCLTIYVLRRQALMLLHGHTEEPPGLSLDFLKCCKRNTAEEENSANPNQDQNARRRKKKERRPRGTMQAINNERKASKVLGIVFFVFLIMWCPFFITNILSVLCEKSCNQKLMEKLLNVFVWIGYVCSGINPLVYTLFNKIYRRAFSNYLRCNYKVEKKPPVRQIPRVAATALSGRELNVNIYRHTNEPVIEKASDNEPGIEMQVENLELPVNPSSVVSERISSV
The experiment in a line: Displacement of [3H]mesulergine from 5-HT2C receptor after 1.5 hrs by scintillation counting.

Test [9] has as its target 5-hydroxytryptamine receptor 7 (Homo sapiens, UniProt P34969). In words: Displacement of [3H]LSD from 5-HT7 receptor after 1.5 hrs by scintillation counting.
Test [10] deals with T3, Muscarinic acetylcholine receptor M5 (Homo sapiens, UniProt P08912).
T3 sequence (P08912 whole entry): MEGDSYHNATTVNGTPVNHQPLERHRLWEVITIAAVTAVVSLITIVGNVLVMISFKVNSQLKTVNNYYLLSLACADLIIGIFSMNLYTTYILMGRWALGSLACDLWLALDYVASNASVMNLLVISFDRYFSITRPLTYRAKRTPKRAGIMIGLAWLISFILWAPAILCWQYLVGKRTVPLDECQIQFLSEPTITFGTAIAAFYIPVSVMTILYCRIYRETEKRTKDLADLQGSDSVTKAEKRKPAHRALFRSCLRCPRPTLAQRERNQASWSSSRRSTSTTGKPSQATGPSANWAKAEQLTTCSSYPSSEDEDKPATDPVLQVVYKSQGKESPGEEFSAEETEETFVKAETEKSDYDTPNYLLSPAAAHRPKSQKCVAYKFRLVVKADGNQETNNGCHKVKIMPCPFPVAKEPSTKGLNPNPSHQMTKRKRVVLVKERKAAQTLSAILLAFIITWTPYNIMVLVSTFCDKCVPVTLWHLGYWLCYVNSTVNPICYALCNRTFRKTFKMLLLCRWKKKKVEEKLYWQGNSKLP
In words: Displacement of [3H]QNB from muscarinic acetylcholine M5 receptor after 1.5 hrs by scintillation counting.

Test [11] concerns the target 5-hydroxytryptamine receptor 1D (Homo sapiens, UniProt P28221). In words: Displacement of [3H]5-carboximidotryptamine from 5-HT1D receptor after 1.5 hrs by scintillation counting.
Test [12] can be described thus: Inhibition of PKA.
Test [13] deals with HEp-2. In words: Cytotoxicity against human Hep2 cells. In kind it is cell-based.
In test [14] the test system is SH-SY5Y. The experiment in a line: Cytotoxicity against human SH-SY5Y cells by MTS assay. In kind it is cell-based.
The target of test [15] is Cyclin-dependent kinase 5 (Homo sapiens, UniProt Q00535). In words: Inhibition of CDK5.
Test [16] can be described thus: Inhibition of PKG.
Test [17] can be described thus: Cytotoxicity against mouse LMM3 cells. The class given is cell-based.
The target of test [18] is CDK9/cyclin T1 (Homo sapiens, UniProt P50750). In words: Inhibition of human recombinant CDK9/cyclin T expressed in insect cells assessed as pRB fragment (773 to 928) phosphorylation using [33P]gamma-ATP after 30 mins by scintillation counting.
Test [19] in a line: Inhibition of pig brain CK1delta/epsilon assessed as RRKHAAIGSpAYSITA phosphorylation using [33P]gamma-ATP after 30 mins by scintillation counting. Also noted: species or system Sus scrofa.
The test system of test [20] is HT-29. The experiment in a line: Cytotoxicity against human HT-29 cells. In kind it is cell-based.
For test [21], the target named is Cyclin-dependent kinase 2/cyclin A (Homo sapiens, UniProt P24941). The experiment in a line: Inhibition of human recombinant CDK2/cyclin A expressed in insect cells assessed as histone phosphorylation using [33P]gamma-ATP after 30 mins by scintillation counting.

Sequence of 5-hydroxytryptamine receptor 5A (P47898 whole entry): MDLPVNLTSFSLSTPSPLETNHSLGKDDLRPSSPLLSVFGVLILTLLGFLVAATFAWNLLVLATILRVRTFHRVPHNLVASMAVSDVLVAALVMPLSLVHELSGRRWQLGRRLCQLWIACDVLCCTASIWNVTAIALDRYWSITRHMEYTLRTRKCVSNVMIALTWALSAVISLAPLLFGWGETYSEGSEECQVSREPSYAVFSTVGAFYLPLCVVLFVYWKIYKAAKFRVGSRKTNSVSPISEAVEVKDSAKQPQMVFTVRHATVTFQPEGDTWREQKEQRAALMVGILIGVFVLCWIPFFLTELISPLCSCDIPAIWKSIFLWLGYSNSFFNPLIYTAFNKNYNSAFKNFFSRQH
Sequence of D(1B) dopamine receptor (P21918 whole entry): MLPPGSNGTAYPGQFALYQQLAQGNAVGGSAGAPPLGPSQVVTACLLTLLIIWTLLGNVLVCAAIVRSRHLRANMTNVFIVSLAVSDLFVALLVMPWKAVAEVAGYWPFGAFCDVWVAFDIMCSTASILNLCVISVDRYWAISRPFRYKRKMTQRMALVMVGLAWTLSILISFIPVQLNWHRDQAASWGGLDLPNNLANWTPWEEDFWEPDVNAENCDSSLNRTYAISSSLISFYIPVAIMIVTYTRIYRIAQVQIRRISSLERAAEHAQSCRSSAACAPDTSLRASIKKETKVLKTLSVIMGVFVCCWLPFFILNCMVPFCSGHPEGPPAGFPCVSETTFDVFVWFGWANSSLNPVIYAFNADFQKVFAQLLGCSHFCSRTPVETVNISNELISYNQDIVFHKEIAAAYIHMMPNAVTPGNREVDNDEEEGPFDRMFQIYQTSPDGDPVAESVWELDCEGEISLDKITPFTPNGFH
Sequence of 5-hydroxytryptamine receptor 1D (P28221 whole entry): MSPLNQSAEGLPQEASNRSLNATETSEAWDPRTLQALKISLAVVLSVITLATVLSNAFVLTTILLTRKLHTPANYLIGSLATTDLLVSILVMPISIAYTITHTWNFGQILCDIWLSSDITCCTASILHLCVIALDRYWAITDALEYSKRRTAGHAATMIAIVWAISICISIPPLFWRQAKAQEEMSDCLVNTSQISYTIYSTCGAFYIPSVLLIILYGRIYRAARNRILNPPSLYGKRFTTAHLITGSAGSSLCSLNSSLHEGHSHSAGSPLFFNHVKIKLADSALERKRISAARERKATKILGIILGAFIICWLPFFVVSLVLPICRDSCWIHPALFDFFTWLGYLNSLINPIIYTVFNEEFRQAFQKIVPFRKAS
Sequence of 5-hydroxytryptamine receptor 2B (P41595 whole entry): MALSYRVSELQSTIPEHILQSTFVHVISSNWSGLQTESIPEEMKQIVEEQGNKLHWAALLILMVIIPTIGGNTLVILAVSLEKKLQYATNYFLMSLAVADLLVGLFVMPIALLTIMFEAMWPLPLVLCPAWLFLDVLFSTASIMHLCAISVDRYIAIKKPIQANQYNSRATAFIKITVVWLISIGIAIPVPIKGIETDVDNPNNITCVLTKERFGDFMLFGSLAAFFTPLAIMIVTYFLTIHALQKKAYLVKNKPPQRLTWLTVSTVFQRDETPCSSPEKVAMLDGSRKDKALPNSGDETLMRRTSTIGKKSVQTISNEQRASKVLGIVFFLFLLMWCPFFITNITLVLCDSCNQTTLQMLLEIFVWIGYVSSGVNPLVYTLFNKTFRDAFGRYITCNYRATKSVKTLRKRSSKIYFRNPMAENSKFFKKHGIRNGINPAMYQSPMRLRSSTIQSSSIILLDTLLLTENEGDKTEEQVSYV
Sequence of 5-hydroxytryptamine receptor 7 (P34969 whole entry): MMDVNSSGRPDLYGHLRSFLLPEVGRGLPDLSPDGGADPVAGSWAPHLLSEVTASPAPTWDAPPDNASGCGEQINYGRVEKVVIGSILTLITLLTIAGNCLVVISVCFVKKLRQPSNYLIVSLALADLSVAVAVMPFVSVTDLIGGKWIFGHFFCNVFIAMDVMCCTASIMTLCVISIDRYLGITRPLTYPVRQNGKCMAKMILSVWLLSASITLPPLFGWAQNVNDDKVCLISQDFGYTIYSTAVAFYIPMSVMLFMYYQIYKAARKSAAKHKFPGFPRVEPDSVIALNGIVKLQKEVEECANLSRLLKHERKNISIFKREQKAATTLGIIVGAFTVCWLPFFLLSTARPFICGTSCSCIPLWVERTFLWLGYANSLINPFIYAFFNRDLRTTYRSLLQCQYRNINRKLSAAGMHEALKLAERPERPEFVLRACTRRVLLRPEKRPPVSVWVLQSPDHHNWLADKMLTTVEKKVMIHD
Sequence of Sodium-dependent dopamine transporter (Q01959 whole entry): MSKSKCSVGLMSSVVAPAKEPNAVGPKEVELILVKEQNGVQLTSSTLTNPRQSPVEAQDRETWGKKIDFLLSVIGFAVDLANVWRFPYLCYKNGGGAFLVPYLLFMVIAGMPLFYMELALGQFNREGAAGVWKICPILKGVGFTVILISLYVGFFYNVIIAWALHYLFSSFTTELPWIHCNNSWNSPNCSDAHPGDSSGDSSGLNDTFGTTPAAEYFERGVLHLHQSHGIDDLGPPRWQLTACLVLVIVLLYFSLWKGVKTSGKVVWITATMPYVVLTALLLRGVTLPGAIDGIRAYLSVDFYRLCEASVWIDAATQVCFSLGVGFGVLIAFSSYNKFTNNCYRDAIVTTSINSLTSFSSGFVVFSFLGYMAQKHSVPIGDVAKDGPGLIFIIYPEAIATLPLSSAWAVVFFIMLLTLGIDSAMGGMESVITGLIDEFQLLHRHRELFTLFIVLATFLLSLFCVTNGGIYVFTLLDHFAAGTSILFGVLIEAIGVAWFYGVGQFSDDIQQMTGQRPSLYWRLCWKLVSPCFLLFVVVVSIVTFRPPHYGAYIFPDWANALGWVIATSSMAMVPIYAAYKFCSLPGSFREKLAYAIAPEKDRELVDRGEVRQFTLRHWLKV
Sequence of Cyclin-dependent kinase 5 (Q00535 whole entry): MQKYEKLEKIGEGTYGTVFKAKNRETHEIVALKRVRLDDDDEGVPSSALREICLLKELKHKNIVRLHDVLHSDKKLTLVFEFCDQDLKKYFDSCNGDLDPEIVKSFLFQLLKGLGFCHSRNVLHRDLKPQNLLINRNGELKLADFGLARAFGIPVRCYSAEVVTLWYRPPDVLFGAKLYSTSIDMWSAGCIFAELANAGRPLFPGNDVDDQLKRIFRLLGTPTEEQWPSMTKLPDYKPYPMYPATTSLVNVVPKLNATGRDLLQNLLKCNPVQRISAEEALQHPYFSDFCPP
Sequence of CDK9/cyclin T1 (O60563 whole entry, the tested form may be a part): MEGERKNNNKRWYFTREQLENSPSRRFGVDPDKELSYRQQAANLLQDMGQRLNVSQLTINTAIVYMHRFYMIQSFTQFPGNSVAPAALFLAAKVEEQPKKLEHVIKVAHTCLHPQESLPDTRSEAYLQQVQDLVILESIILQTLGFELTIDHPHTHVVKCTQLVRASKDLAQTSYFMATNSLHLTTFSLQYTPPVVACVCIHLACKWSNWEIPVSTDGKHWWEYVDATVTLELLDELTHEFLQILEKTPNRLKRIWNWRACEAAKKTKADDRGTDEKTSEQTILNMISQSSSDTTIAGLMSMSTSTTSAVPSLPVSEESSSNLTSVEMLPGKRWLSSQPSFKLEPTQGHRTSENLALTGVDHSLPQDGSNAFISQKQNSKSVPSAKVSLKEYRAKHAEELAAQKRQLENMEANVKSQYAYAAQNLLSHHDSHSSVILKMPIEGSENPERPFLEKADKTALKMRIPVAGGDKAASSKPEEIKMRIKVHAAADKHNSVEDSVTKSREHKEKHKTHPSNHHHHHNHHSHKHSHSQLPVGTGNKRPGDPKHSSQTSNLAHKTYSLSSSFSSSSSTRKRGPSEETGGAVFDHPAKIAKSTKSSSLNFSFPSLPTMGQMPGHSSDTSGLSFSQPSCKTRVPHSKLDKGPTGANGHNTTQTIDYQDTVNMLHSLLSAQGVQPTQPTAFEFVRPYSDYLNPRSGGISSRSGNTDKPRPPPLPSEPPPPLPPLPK
Sequence of CDK9/cyclin T1 (P50750 whole entry, the tested form may be a part): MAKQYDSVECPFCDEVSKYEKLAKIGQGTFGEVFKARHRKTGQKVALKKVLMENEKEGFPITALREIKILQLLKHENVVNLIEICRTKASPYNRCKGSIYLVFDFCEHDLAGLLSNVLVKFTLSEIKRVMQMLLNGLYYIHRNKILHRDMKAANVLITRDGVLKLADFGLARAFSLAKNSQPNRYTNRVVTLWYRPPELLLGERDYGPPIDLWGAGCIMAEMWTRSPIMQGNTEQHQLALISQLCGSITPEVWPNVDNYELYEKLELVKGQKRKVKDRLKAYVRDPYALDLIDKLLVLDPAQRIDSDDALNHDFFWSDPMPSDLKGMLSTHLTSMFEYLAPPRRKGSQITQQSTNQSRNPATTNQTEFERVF

What is called pIC50 is −log10 of the IC50, conventionally taken in molar units. As a reminder, the pKi is the Ki on a negative log10 scale, so that one unit is a factor of ten. Read a high pKi as a low Ki. Consider `COc1cccc2[nH]cc(-c3ccnc(N)n3)c12`, for which the pIC50 in [1] (Homo sapiens, A549, 72 h) is < 3.38; in test [2], < 5.00; in test [7], 4.40; in test [10], < 5.00. The pKi in test [3] is 7.06; in test [4] it was 5.82; in test [5] it was < 5.00; in test [6] it was 5.87; in test [8], < 5.00; in [9], 5.70. Besides, the pKi in [11] is < 5.00.
As to `Nc1nc(Cl)ncc1-c1c[nH]c2cccc(O)c12`, the pIC50 in test [1] (Homo sapiens, A549, 72 h) was < 3.59; in test [2], < 5.00; in test [3], < 5.00; in test [4] it was < 5.00; in test [6], < 5.00; in test [7] it was < 4.42. The pIC50 in [8], in test [9] and in [11] was < 5.00 in each case. Moreover, the pKi in [5] is < 5.00; in [10] it was 5.15.
Consider `Nc1nccc(-c2c[nH]c3cccc(O)c23)n1` [MERIDIANIN A], for which the negative logarithm of the IC50 (pIC50) in [1] (Homo sapiens, A549, 72 h) was 4.82; in test [12], 4.96; in test [13], < 4.00; in test [4], < 5.00; in test [7], 4.92; in [14], < 4.52. Further, the pIC50 is 5.46 in test [15]; 3.70 in [16]; < 4.00 in test [17]; 5.62 in test [18]; < 5.00 in [9]; 5.96 in test [19]. Besides, the pIC50 in [20] is < 4.00; in [21] it was 5.51. Also, the pKi is 5.63 in test [2]; 6.82 in test [3]; < 5.00 in test [5]; 6.16 in test [6]; < 5.00 in test [8]; < 5.00 in test [10]. The pKi in [11] was < 5.00.
As to `CCN(CC)c1nccc(-c2c[nH]c3cc(Cl)ccc23)n1` [MERIDOQUIN], the pIC50 in [1] (Homo sapiens, A549, 72 h) was < 3.48; in test [7] it was 3.70.
Turning to `Nc1nc(Br)ncc1-c1c[nH]c2cccc(O)c12` [PSAMMOPEMMIN A], the pIC50 in test [1] (Homo sapiens, A549, 72 h) is < 3.66; in test [2], < 5.00; in test [3], < 5.00; in [4], < 5.00; in test [6], < 5.00; in test [7], < 4.48. Moreover, the pIC50 in test [8], in [9] and in test [10] was < 5.00 in each case. Besides, the pKi in test [5] and in test [11] was < 5.00 in each case.
Take `CC1=C[C@H]2O[C@@H]3C[C@H]4OC(=O)/C=C\C=C\[C@H]([C@@H](C)O)OCC/C(C)=C/C(=O)OC[C@@]2(CC1)[C@]4(C)[C@]31CO1` [RORIDIN E]: in [1] (a549), the pIC50 is > 5.01.
